The results in this text go back to ChEMBL document CHEMBL2057119, “Small molecules that protect against β-amyloid-induced cytotoxicity by inhibiting aggregation of β-amyloid” (Bioorg Med Chem, 2012).

Structures are written as SMILES. The source made the active and inactive calls.

Data set [1] concerns the target T1, Amyloid-beta precursor protein (Homo sapiens, UniProt P05067). The data set can be described thus: Inhibition of amyloid beta (1 to 42) fibril formation at 10 uM after 1 hr by ThT spectrofluorometric analysis. In outline:
(§1)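 ThT diluted to 5 µM in 50 mM glycine buffer was then added. After 10 s of shaking, fluorescence was read at excitation 450 nm and emission 480 nm, as a measure of fibril formation.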

For data set [2], the system named is Mus musculus. Briefly: Antialzheimer activity in po dosed ICR mouse assessed as reduction in amyloid beta (1 to 42)-induced spontaneous memory loss measured after 2 days by Y-maze test. In kind it is functional, organism-based. The procedure, abridged: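 Male ICR mice were injected ICV with 50 µL of Aβ(1–42) (10 nM, aggregated at 37 °C for 6 days). Various oral doses in the 50–200 mg/kg range followed, once daily. On day 2, each mouse moved freely in a three-arm Y-maze for 8 min. An arm entry required all four limbs inside, and spontaneous alternation was derived from the entry sequence. n = 10, mean ± SEM, t-test.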

For data set [3], the system named is Mus musculus. The data set can be described thus: Antialzheimer activity in po dosed ICR mouse assessed as reduction in amyloid beta (1 to 42)-induced spontaneous memory loss measured after 2 days by object recognition task relative to control. Type of data set: functional, organism-based. In outline: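 ICV pre-aggregated Aβ(1–42) (10 nM, 50 µL) was given to male ICR mice, followed by once-daily oral doses in the 50–200 mg/kg series. The object recognition task ran on days 2–3. Exploration was defined as nose within 2 cm of and/or touching an object. Preference index = new-object exploration time / total exploration time. n = 10, mean ± SEM, t-test.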

Data set [4] deals with Mus musculus. The data set can be described thus: Antialzheimer activity in ICR mouse assessed as increase in amyloid beta (1 to 42)-induced step-through latency at 100 mg/kg, po measured after 3 days by passive avoidance test. Type of data set: functional. The procedure, abridged: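 Male ICR mice got 50 µL of pre-aggregated Aβ(1–42) by ICV injection at 2.4 mm depth at bregma. The peptide was a 250 µM DMSO stock diluted in PBS to 10 nM and aggregated at 37 °C for 4 days. Oral compound was given at 100 mg/kg once daily, with testing on days 3–4. Training used a 0.25 mA, 3 s shock; step-through latency into the dark compartment was measured 24 h later. n = 10, mean ± SEM, t-test.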

Data set [5] deals with Mus musculus. The data set can be described thus: Antialzheimer activity in po dosed ICR mouse assessed as increase in amyloid beta (1 to 42)-induced step-through latency measured after 3 days by passive avoidance test. In kind it is functional, organism-based. The procedure, abridged:
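Male ICR mice received 50 µL of 10 nM Aβ(1–42) ICV at 2.4 mm depth at bregma, after pre-aggregation at 37 °C for 4 days. Oral doses were varied over 50–200 mg/kg, given once daily. Passive avoidance ran on days 3–4 with a 0.25 mA, 3 s training shock. Step-through latency to enter the dark compartment was recorded 24 h after training. n = 10, mean ± SEM, t-test.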

For data set [6], the system named is Mus musculus. The data set can be described thus: Antialzheimer activity in ICR mouse assessed as reduction in amyloid beta (1 to 42)-induced spontaneous memory loss at 100 mg/kg, po measured after 2 days by Y-maze test. The arrangement: scale not given: the % may be the effect or the level left. In kind it is functional. The procedure, abridged: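 Aβ(1–42) at 10 nM in PBS (from a 250 µM DMSO stock) was aggregated at 37 °C for 6 days, then injected ICV (50 µL, 2.4 mm depth at bregma) into male ICR mice. Compound was given at 100 mg/kg po once daily, and the Y-maze test was on day 2. Each mouse explored a three-arm maze freely for 8 min. An entry counted when all four limbs were in an arm; spontaneous alternation was scored as three consecutive different-arm entries. n = 10, mean ± SEM.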

Data set [7] relates to Mus musculus. The data set can be described thus: Antialzheimer activity in amyloid beta (1 to 42)-challenged ICR mouse assessed as decrease in escape latency at 100 mg/kg, po measured after 7 days by water maze test. Type of data set: functional, organism-based. More on the design: dose 100 mg/kg. The procedure, abridged:
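Male ICR mice were injected ICV with 50 µL of pre-aggregated Aβ(1–42) at 10 nM. Compound was then supplied for 7 days in pellet feed, each pellet containing 3 mg. Water maze training ran on days 3–7, and escape latency was recorded across training sessions. n = 10, mean ± SEM.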

Data set [8] concerns the target T1, Amyloid-beta precursor protein. Briefly: Inhibition of amyloid beta (1 to 42) aggregation at 2 uM after 2 hrs by SDS-PAGE and PICUP technique. In outline: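 Aβ(1–42) was monomerized in HFIP (0.5 mM), dried, and redissolved in DMSO. It was incubated at 25 µM final in PBS (pH 7.3) with compound at 2 µM final for 2 h at 37 °C. Samples were photo-cross-linked (PICUP) with ammonium persulfate and Ru(bpy)3Cl2 using three 1 s irradiations, quenched, and boiled. Products were resolved on a 10–20% tris-tricine gel and silver-stained.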

The nature of data set [9]: Cytotoxicity against mouse HT22 cells assessed as viability at 10 uM after 18 hrs by MTT assay. Type of data set: cell-based, HT-22. Conditions: read-out: Activity. The procedure, abridged:
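HT22 murine hippocampal cells were grown in DMEM with 10% FBS at 37 °C, 5% CO2, and plated at 5×10^3 cells/well. They were switched to plain DMEM and serum-starved for 1 h before exposure to compound at 10 µM for 18 h. MTT solution (5 mg/mL) was added for 4 h at 37 °C. Cells were solubilized in 50% DMF/10% SDS (pH 4.7) for 18 h, absorbance was read at 570/630 nm, and % cytotoxicity was calculated.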
(Formazan colour is commonly taken as a measure of viable cells.)

For data set [10], the target named is T1, Amyloid-beta precursor protein. Briefly: Inhibition of amyloid beta (25 to 35)-induced cell death in mouse HT22 cells at 10 uM after 18 hrs by MTT assay. Type of data set: cell-based. Particulars: HT-22, values are per cent of control. The procedure, abridged:
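HT22 cells were plated at 5×10^3 cells/well, serum-starved in plain DMEM for 1 h, and pretreated with compound for 1 h. Aβ(25–35) was prepared as a 10 mM DMSO stock, diluted 10-fold in PBS, and aggregated for 1 h at room temperature. It was then added at a final 25 µM, and cells were incubated for 18 h. Viability was measured by MTT (4 h), then solubilization in DMF/SDS and absorbance at 570/630 nm.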

The subject of data set [11] is Mus musculus. Briefly: Antialzheimer activity in ICR mouse assessed as reduction in amyloid beta (1 to 42)-induced spontaneous memory loss at 100 mg/kg, po measured after 2 days by object recognition task relative to control. The arrangement: scale not given: the % may be the effect or the level left. In kind it is functional. The procedure, abridged:
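Male ICR mice received ICV pre-aggregated Aβ(1–42) at 10 nM (50 µL, 2.4 mm depth at bregma), then compound at 100 mg/kg po once daily. Object recognition ran on days 2–3. Exploration was counted as the nose directed at an object within 2 cm and/or touching it, and objects were cleaned to avoid olfactory cues. Preference index = exploration time for new object / total exploration time. n = 10, mean ± SEM.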

Data set [12] has as its target T1, Amyloid-beta precursor protein. Briefly: Inhibition of amyloid beta (1 to 42) fibril formation after 1 hr by ThT spectrofluorometric analysis. The procedure, abridged: as §1

T1 sequence (P05067 whole entry): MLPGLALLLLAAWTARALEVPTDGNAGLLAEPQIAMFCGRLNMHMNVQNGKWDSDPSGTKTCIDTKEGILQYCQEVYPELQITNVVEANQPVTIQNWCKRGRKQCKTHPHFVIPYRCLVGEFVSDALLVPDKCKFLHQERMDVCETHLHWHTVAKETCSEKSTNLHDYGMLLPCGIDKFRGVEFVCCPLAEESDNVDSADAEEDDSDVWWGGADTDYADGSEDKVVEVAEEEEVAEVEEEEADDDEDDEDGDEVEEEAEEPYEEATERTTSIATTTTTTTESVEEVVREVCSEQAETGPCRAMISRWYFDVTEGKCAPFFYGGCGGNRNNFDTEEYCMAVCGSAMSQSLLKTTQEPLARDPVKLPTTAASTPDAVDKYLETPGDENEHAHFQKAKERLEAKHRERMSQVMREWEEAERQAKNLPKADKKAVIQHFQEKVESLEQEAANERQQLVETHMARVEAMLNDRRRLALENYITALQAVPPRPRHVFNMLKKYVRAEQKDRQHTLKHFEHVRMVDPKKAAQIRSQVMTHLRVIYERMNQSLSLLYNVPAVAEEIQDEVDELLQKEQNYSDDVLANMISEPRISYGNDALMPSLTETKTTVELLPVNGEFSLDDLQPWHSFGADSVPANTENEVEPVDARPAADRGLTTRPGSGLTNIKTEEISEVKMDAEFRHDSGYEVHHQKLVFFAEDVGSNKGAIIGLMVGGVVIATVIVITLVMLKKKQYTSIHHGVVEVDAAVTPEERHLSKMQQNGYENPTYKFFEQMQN

As for `COc1ccc(/C=C/c2cc(/C=C/c3ccc(OC)c(O)c3)ncn2)cc1O`, the inhibition in data set [1] stood at 80.9%. Moreover, the Activity entry is “Dose-dependent effect” in the data set on Mus musculus [2]; “Dose-dependent effect” in the data set on Mus musculus [3]; “Dose-dependent effect” in the data set on Mus musculus [5]; 72% in the data set on Mus musculus [6]; 7% with Mus musculus [11]. Further, the Time in the data set on Mus musculus [4] is 144 s. Moreover, the result with Mus musculus [7] was Active. The inhibition result in [8] is “Active”. For the same compound, in data set [9], the viability at 18 h, 10 µM came out at 136%. Also, the viability, % of control in [10] was found to be 91.8%. Besides, in [12], inhibition was half-maximal at 2.1 µM (IC50).

Usually inhibition stands for the drop in the measured response relative to a control, in per cent. By IC50 is commonly meant the concentration at which inhibition is half-maximal.
